Source: ChEMBL document CHEMBL4477183, “Antimicrobial Peptide from the Wild Bee Hylaeus signatus Venom and Its Analogues: Structure-Activity Study and Synergistic Effect with Antibiotics” (J Nat Prod, 2016)
In brackets after ≈: the same amount, converted by molar mass. Activity calls are given as the source filed them. The calls are words filed in the database; no cut-off is given here.

Columns and labels:
[1] = system: Pseudomonas aeruginosa; assay: Induction of cell permeabilization in Pseudomonas aeruginosa assessed as propidium iodide uptake at 4 uM after 10 mins; type: functional, organism-based
[2] = system: Staphylococcus aureus; assay: Antimicrobial activity against Staphylococcus aureus clinical isolates from university hospital in Motol assessed as reduction in bacterial growth after 20 hrs by drop diffusion test; type: functional
[3] = system: Escherichia coli; assay: Antimicrobial activity against Escherichia coli assessed as reduction in bacterial growth after 20 hrs by […]; type: functional
Method in brief: (§1)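 Broth microdilution in LB (YPG for C. albicans) with 2-fold serial dilutions, final 0.1–100 μM. Mid-log cells grown 3–5 h at 37 °C were added at about 5 × 10^5 cfu/mL, then incubated 20 h at 37 °C with shaking. A540 was read every 15 min to build growth curves. Medium with cells served as growth control; at least three runs in duplicate.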

[4] = system: Pseudomonas aeruginosa; assay: Antimicrobial activity against Pseudomonas aeruginosa 5482 assessed as reduction in bacterial growth after 20 hrs […]; type: functional; details: Pseudomonas aeruginosa, 5482, 20 h; method in brief: as §1
[5] = system: Pseudomonas aeruginosa; assay: Antimicrobial activity against Pseudomonas aeruginosa clinical isolates assessed as reduction in bacterial growth after 20 hrs by […]; type: functional; method in brief: as §1
[6] = system: Pseudomonas aeruginosa; assay: Bactericidal activity against Pseudomonas aeruginosa assessed as induction of bacteria killing at 20 uM after 4 hrs by time kill assay; type: functional, organism-based
Method in brief: (§2)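 P. aeruginosa grown at 37 °C with shaking to mid-log phase, then diluted in fresh LB to about 5 × 10^5 cfu/mL. This inoculum was mixed 1:1 with LB containing the agent and shaken at 37 °C for 4 h. Samples were taken at 0–240 min, serially diluted in 0.9% NaCl and plated on LB agar overnight at 37 °C; viable counts are given as cfu/mL. LB-only growth control; means of four independent runs, SEM.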

[7] = system: Pseudomonas aeruginosa; assay: Bactericidal activity against Pseudomonas aeruginosa assessed as reduction in bacterial count at 20 uM after 4 hrs by time kill assay; type: functional
Method in brief: (§3)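 P. aeruginosa inoculum about 5 × 10^5 cfu/mL in LB mixed 1:1 with LB alone or LB containing test agent at final 8, 24, 80 or 20 μM. Incubation was at 37 °C with shaking for 4 h. Aliquots taken at 0–240 min were serially diluted in 0.9% NaCl and plated on LB agar overnight at 37 °C. Viable cfu/mL were counted; means of four independent measurements.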

[8] = system: Staphylococcus aureus; assay: Antimicrobial activity against Staphylococcus aureus 6271 assessed as reduction in bacterial growth after 20 hrs by broth microdilution assay; details: Staphylococcus aureus, 6271, 20 h
[9] = system: Staphylococcus epidermidis; assay: Antimicrobial activity against Staphylococcus epidermidis assessed as reduction in bacterial growth after 20 hrs by broth microdilution assay
[10] = system: Staphylococcus aureus; assay: Antimicrobial activity against Staphylococcus aureus clinical isolates from Liberec regional hospital assessed as reduction in bacterial growth after 20 hrs by broth microdilution assay
[11] = Hemolytic activity in human type RBC after 1 hr; type: ADME, cell-based, Erythrocyte; details: red blood cells (erythrocytes), read-out: LC50
Method in brief: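 Peptides at 2.5–400 μM were incubated with a 4% suspension of human erythrocytes in physiological solution for 1 h at 37 °C, then centrifuged at 250g for 5 min; supernatant A540 was read. Saline-treated cells gave 0% lysis and 0.2% Triton X-100 gave 100%. LC50 is the concentration lysing 50% of cells; duplicates in at least two independent experiments.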

[12] = system: Pseudomonas aeruginosa; assay: Bacteriostatic activity against Pseudomonas aeruginosa assessed as induction of bacteria killing at 80 uM after 60 mins by time kill assay; type: functional, organism-based; method in brief: as §2
[13] = system: Pseudomonas aeruginosa; assay: Bacteriostatic activity against Pseudomonas aeruginosa assessed as induction of bacteria killing at 80 uM after 3 hrs by time kill assay; type: functional, organism-based; method in brief: as §2
[14] = system: Candida albicans; assay: Antifungal activity against Candida albicans assessed as reduction in fungal growth after 20 hrs by […]; type: functional; method in brief: as §1
[15] = system: Micrococcus luteus; assay: Antimicrobial activity against Micrococcus luteus assessed as reduction in bacterial growth after 20 hrs by […]; type: functional; method in brief: as §1
[16] = system: Bacillus subtilis; assay: Antimicrobial activity against Bacillus subtilis assessed as reduction in bacterial growth after 20 hrs by […]; type: functional; method in brief: as §1
[17] = system: Staphylococcus aureus; assay: Antimicrobial activity against Staphylococcus aureus clinical isolates assessed as FIC index in presence of amoxicillin after 20 hrs by drop diffusion test; type: functional
[18] = system: Pseudomonas aeruginosa; assay: Antimicrobial activity against Pseudomonas aeruginosa clinical isolates assessed as FIC index in presence of tetracycline after 20 hrs by drop diffusion test; type: functional
[19] = system: Pseudomonas aeruginosa; assay: Antimicrobial activity against Pseudomonas aeruginosa clinical isolates assessed as FIC index in presence of rifampicin after 20 hrs by drop diffusion test; type: functional
[20] = system: Pseudomonas aeruginosa; assay: Ratio of MIC for Pseudomonas aeruginosa to PC50 for induction of permeabilization in Pseudomonas aeruginosa; type: functional
Method in brief: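 PC50: washed 10^8 cfu/mL cells in PBS pH 7 with PI 10 μg/mL, peptide 0.31–80 μM, 90 min at 37 °C dark, fluorescence 544/620 nm as % of 4 μM octenidine, interpolated from log-concentration curve.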

[21] = system: Pseudomonas aeruginosa; assay: Bactericidal activity against Pseudomonas aeruginosa assessed as reduction in bacterial count at 8 uM after 60 mins by time kill assay; type: functional
Method in brief: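 Time-kill: P. aeruginosa (final about 5 × 10^5 cfu/mL) in LB with peptide (8 μM) or medium control was incubated 4 h at 37 °C with shaking. Samples were taken at 0–240 min, serially diluted in 0.9% NaCl and plated on LB agar overnight at 37 °C. Viable counts are given as cfu/mL; means of four independent measurements.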

[22] = system: Pseudomonas aeruginosa; assay: Antimicrobial activity against Pseudomonas aeruginosa assessed as disruption of cell envelope at 30 uM after 60 mins by negative staining based TEM analysis; type: functional, organism-based
Method in brief: (§4)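 P. aeruginosa at 10^8 cfu/mL was exposed to peptide at 30 or 150 μM for 60 min, with untreated cells as control. Cells were centrifuged, washed twice in 0.9% NaCl and adsorbed 5–10 min on Parlodion-carbon-coated copper grids. They were negatively stained 30–40 s with 0.25% phosphotungstic acid (pH 7.3) plus 0.01% BSA, air-dried and imaged by TEM.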

[23] = system: Pseudomonas aeruginosa; assay: Antimicrobial activity against Pseudomonas aeruginosa assessed as compact cell levels at 30 uM after 60 mins by negative staining based TEM analysis; type: functional; method in brief: as §4
[24] = system: Pseudomonas aeruginosa; assay: Antimicrobial activity against Pseudomonas aeruginosa assessed as detached cell envelope at 30 uM after 60 mins by negative staining based TEM analysis; type: functional, organism-based; method in brief: as §4
[25] = system: Pseudomonas aeruginosa; assay: Antimicrobial activity against Pseudomonas aeruginosa assessed as flagella attachment level at 30 uM after 60 mins by negative staining based TEM analysis; type: functional, organism-based; method in brief: as §4
[26] = system: Pseudomonas aeruginosa; assay: Antimicrobial activity against Pseudomonas aeruginosa assessed as cell damage at 150 uM after 60 mins by negative staining based TEM analysis; type: functional, organism-based; method in brief: as §4
[27] = system: Pseudomonas aeruginosa; assay: Antimicrobial activity against Pseudomonas aeruginosa assessed as cell envelope detachment at 150 uM after 60 mins by negative staining based TEM analysis; type: functional, organism-based; method in brief: as §4
[28] = system: Pseudomonas aeruginosa; assay: Antimicrobial activity against Pseudomonas aeruginosa assessed as flagella detachment at 150 uM after 60 mins by negative staining based TEM analysis; type: functional, organism-based; method in brief: as §4
[29] = system: Pseudomonas aeruginosa; assay: Induction of cell permeabilization in Pseudomonas aeruginosa assessed as propidium iodide uptake 10 to 100 mins; type: functional, organism-based
Method in brief: (§5)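 Mid-log P. aeruginosa was washed twice and resuspended in PBS (pH 7) at 10^8 cfu/mL with propidium iodide at 10 μg/mL. Peptide was added by 2-fold serial dilution in PBS (0.625–20 μM), with PBS as blank and octenidine dihydrochloride (4 μM final) as positive control. Plates were kept at 37 °C in the dark for 120 min, reading fluorescence (ex 544/em 620 nm) every minute. Means of at least three measurements.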

[30] = system: Pseudomonas aeruginosa; assay: Antimicrobial activity against Pseudomonas aeruginosa assessed as induction of inner bacterial content leakage at 30 uM after 60 mins by TEM analysis; type: functional, organism-based; method in brief: as §4
[31] = system: Pseudomonas aeruginosa; assay: Antimicrobial activity against Pseudomonas aeruginosa assessed as induction of cell integrity break down at 30 uM after 60 mins by TEM analysis; type: functional, organism-based; method in brief: as §4
[32] = system: Staphylococcus aureus; assay: Antimicrobial activity against Staphylococcus aureus clinical isolates from Liberec regional hospital assessed as reduction in bacterial growth after 20 hrs by […]; type: functional; method in brief: as §1
[33] = system: Pseudomonas aeruginosa; assay: Induction of cell permeabilization in Pseudomonas aeruginosa assessed as propidium iodide uptake at 5 to 10 uM after 10 mins; type: functional, organism-based; method in brief: as §5
[34] = system: Pseudomonas aeruginosa; assay: Bactericidal activity against Pseudomonas aeruginosa assessed as reduction in bacterial count at 24 uM after 60 mins by time kill assay; type: functional; method in brief: as §3

| Molecule | MIC [2] | MIC [3] | MIC [4] | MIC [5] | MIC [8] | MIC [9] | MIC [10] | HC50 at 1 h [11] | MIC [14] | MIC [15] | MIC [16] | fractional inhibitory concentration index (FICI) [17] | fractional inhibitory concentration index (FICI) [18] | fractional inhibitory concentration index (FICI) [19] | Ratio [20] | Activity [29] | Activity [31] | further results |
| --- | --- | --- | --- | --- | --- | --- | --- | --- | --- | --- | --- | --- | --- | --- | --- | --- | --- | --- |
| CCCCCCCCN=c1ccn(CCCCCCCCCCn2ccc(=NCCCCCCCC)cc2)cc1 |  |  |  |  |  |  |  |  |  |  |  |  |  |  |  |  |  | Activity [1]: Active |
| CO[C@H]1/C=C/O[C@@]2(C)Oc3c(C)c(O)c4c(O)c(c(/C=N/N5CCN(C)CC5)c(O)c4c3C2=O)NC(=O)/C(C)=C\C=C\[C@H](C)[C@H](O)[C@@H](C)[C@@H](O)[C@@H](C)[C@H](OC(C)=O)[C@@H]1C [RIFAMPIN] | < 0.1 µM | 10 µM (≈ 8.23 µg/mL) | 27 µM (≈ 22.2 µg/mL) | 19 µM (≈ 15.6 µg/mL) | < 0.1 µM | < 0.1 µM | < 0.1 µM |  |  |  |  |  |  |  |  |  |  | Activity [6]: Active; fold change (FC) [7]: 3 |
| CN(C)[C@@H]1C(O)=C(C(N)=O)C(=O)[C@@]2(O)C(O)=C3C(=O)c4c(O)cccc4[C@@](C)(O)[C@H]3C[C@@H]12 [TETRACYCLINE] | 2 µM (≈ 0.889 µg/mL) | 2.7 µM (≈ 1.2 µg/mL) | 29 µM (≈ 12.9 µg/mL) | 70 µM (≈ 31.1 µg/mL) | 0.9 µM (≈ 0.4 µg/mL) | > 100 µM | 1.1 µM (≈ 0.489 µg/mL) | > 200 µM |  |  |  |  |  |  |  |  |  | Activity [12]: inactive; Activity [13]: Active |
| H-GILSSLWKKLKKWIAK-NH2 | 2 µM | 2.5 µM | 13 µM | 24 µM | 2.5 µM | 1.6 µM | 1.8 µM | 57 µM | 13 µM | ≤ 3 µM | ≤ 7 µM | 0.58 | 0.42 | 0.29 | 19 |  |  |  |
| H-GIMSSLMKKLKKIIAK-NH2 | 23 µM | 9 µM | 5 µM | 7.4 µM | 32 µM | 1.9 µM | 7.6 µM | > 400 µM | 5.2 µM | ≤ 3 µM | ≤ 7 µM | 0.33 | 0.65 | 0.43 |  | Active | Active | fold change (FC) [21]: 2; Activity [22]: Active; Activity [23]: 60%; Activity [24]: Active; Activity [25]: Active; Activity [26]: Active; Activity [27]: Active; Activity [28]: Active; Activity [30]: Active |
| H-GIWSSLLKKLKKIIAK-NH2 | 5.3 µM | 1.6 µM | 6.3 µM | 21 µM | 20 µM | 1.5 µM |  | 165 µM | 16 µM | ≤ 3 µM | ≤ 7 µM | 0.4 | 0.35 | 0.27 | 30 | Dose-dependent effect | Dose-dependent effect | MIC [32]: 4.6 µM; Activity [33]: Active; fold change (FC) [34]: 2 |
